Laboratory results as given in ChEMBL document CHEMBL1153241, “2,3,5-Trisubstituted pyridines as selective AKT inhibitors-Part I: Substitution at 2-position of the core pyridine for ROCK1 selectivity” (Bioorg Med Chem Lett, 2010).

Tests used:
[1] = target: T1, RAC-alpha serine/threonine-protein kinase (Homo sapiens, UniProt P31749); experiment: Inhibition of full length AKT1
[2] = target: T1, RAC-alpha serine/threonine-protein kinase; experiment: Inhibition of AKT1 in human BT474 cells assessed as phosphorylation of GSK3; format: cell-based, BT-474
[3] = target: Rho-associated protein kinase 1 (Homo sapiens, UniProt Q13464); experiment: Inhibition of ROCK1
[4] = Selectivity ratio of IC50 for ROCK1 to IC50 for AKT1
[5] = target: T1, RAC-alpha serine/threonine-protein kinase; experiment: Inhibition of truncated AKT1
Procedure, shortened: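 AKT1 construct truncated to lack the PH domain. IC50 measured with ATP at or below its Km. At least two determinations (n ≥ 2).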

T1 sequence (P31749 whole entry): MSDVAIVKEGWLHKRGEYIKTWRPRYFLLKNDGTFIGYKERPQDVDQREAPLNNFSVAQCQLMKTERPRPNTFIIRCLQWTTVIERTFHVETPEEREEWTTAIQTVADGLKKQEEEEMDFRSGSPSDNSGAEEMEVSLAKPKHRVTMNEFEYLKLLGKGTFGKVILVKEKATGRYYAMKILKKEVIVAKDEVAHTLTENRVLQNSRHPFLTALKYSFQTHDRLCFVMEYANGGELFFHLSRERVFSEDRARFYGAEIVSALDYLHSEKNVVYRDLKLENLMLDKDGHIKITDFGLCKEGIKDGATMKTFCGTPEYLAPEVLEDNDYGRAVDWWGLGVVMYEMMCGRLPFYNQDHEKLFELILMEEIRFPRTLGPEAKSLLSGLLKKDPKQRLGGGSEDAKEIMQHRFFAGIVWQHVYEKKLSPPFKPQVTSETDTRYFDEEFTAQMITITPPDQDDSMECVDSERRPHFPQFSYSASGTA
Sequence of Rho-associated protein kinase 1 (Q13464 whole entry): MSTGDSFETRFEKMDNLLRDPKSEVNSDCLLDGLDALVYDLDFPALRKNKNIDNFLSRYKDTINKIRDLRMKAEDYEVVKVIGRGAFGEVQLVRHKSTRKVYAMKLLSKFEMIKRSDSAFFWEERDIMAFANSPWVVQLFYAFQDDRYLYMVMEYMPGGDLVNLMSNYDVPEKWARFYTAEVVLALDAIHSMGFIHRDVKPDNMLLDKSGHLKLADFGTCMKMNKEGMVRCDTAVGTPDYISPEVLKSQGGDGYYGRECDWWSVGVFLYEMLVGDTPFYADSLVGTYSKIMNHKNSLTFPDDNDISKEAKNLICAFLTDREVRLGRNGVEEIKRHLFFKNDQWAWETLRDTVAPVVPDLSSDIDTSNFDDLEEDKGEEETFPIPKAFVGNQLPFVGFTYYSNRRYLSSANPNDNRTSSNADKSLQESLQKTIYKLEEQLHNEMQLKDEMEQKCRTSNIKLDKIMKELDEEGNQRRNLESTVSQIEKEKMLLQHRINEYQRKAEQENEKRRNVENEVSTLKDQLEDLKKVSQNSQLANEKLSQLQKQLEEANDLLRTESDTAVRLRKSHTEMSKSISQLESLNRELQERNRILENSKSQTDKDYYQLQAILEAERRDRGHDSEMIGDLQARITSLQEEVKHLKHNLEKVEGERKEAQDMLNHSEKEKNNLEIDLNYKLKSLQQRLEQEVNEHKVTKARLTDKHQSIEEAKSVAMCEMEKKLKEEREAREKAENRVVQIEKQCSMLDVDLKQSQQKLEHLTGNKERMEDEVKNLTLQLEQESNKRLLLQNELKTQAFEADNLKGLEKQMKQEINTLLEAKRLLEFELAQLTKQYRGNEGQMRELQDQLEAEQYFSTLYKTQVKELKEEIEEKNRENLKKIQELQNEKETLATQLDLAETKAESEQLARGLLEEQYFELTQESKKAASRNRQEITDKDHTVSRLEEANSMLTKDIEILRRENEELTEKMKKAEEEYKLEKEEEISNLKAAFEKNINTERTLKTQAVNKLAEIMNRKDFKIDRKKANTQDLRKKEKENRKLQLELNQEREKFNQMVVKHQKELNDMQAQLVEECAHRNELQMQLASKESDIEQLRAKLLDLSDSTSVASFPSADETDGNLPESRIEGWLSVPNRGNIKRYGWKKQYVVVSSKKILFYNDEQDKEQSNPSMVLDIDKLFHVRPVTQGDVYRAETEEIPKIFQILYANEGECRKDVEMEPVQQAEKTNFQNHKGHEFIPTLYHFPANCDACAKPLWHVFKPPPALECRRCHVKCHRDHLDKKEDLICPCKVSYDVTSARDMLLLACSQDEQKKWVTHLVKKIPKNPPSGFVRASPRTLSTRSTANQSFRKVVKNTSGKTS

IC50 [1]	IC50 [2]	IC50 [3]	Ratio IC50 [4]	IC50 [5]	SMILES
0.008 µM	0.93 µM				Cc1n[nH]c2ccc(-c3cc(OC[C@@H](N)Cc4c[nH]c5ncccc45)cnc3-c3ccoc3)cc12
0.05 µM		> 10 µM	> 200		Cc1n[nH]c2ccc(-c3cc(OC[C@@H](N)Cc4ccccc4)cnc3-c3ccccc3)cc12
	0.5 µM				Cc1n[nH]c2ccc(-c3cc(OC[C@@H](N)Cc4c[nH]c5ccccc45)cnc3-c3ccoc3)cc12
0.063 µM		> 10 µM			Cc1n[nH]c2ccc(-c3cc(OC[C@@H](N)Cc4ccccc4)cnc3-c3cc(F)cc(F)c3O)cc12
0.001 µM	0.36 µM				Cc1n[nH]c2ccc(-c3cc(OC[C@@H](N)Cc4c[nH]c5ccc(F)cc45)cnc3-c3ccoc3)cc12
		> 10 µM		10.5 µM	Cc1n[nH]c2ccc(-c3cc(OC[C@@H](N)Cc4ccccc4)cnc3C#CC(C)(C)O)cc12
0.01 µM		5.2 µM			Cc1n[nH]c2ccc(-c3cc(OC[C@@H](N)Cc4ccccc4)cnc3-c3ccoc3)cc12
		1.29 µM		0.79 µM	Cc1n[nH]c2ccc(-c3cc(OC[C@@H](N)Cc4ccccc4)cnc3-c3ccco3)cc12
0.72 µM		> 10 µM			Cc1n[nH]c2ccc(-c3cc(OC[C@@H](N)Cc4ccccc4)cnc3C#CCCO)cc12
0.003 µM		7.6 µM	> 2000		Cc1n[nH]c2ccc(-c3cc(OC[C@@H](N)Cc4ccccc4)cnc3-c3cc(Cl)ccc3O)cc12
0.013 µM	6.8 µM				Cc1n[nH]c2ccc(-c3cc(OC[C@@H](N)Cc4c[nH]c5ccncc45)cnc3-c3ccoc3)cc12
0.5 µM		1.4 µM			Cc1n[nH]c2ccc(-c3cc(OC[C@@H](N)Cc4ccccc4)cnc3-c3ccc(O)cc3)cc12
0.001 µM	0.26 µM				Cc1n[nH]c2ccc(-c3cc(OC[C@@H](N)Cc4c[nH]c5c(F)cccc45)cnc3-c3ccoc3)cc12
0.015 µM		9.5 µM			Cc1n[nH]c2ccc(-c3cc(OC[C@@H](N)Cc4ccccc4)cnc3-c3ccccc3O)cc12
0.01 µM	4.3 µM				Cc1n[nH]c2ccc(-c3cc(OC[C@@H](N)Cc4c[nH]c5cccnc45)cnc3-c3ccoc3)cc12
		9.8 µM		0.01 µM	Cc1n[nH]c2ccc(-c3cc(OC[C@@H](N)Cc4ccccc4)cnc3-c3cc(F)ccc3O)cc12
0.079 µM		2.5 µM			Cc1n[nH]c2ccc(-c3cc(OC[C@@H](N)Cc4ccccc4)cnc3-c3cccs3)cc12
0.05 µM		6 µM			Cc1n[nH]c2ccc(-c3cc(OC[C@@H](N)Cc4ccccc4)cnc3-c3ccsc3)cc12
0.0008 µM	0.084 µM				Cc1occc1-c1ncc(OC[C@@H](N)Cc2c[nH]c3ccccc23)cc1-c1ccc2[nH]nc(C)c2c1
0.015 µM		> 10 µM			Cc1n[nH]c2ccc(-c3cc(OC[C@@H](N)Cc4ccccc4)cnc3-c3ccc[nH]3)cc12
0.0008 µM	0.22 µM				Cc1n[nH]c2ccc(-c3cc(OC[C@@H](N)Cc4c[nH]c5cc(F)ccc45)cnc3-c3ccoc3)cc12
0.1 µM		> 10 µM			COc1ccccc1-c1ncc(OC[C@@H](N)Cc2ccccc2)cc1-c1ccc2[nH]nc(C)c2c1
0.079 µM		> 10 µM			Cc1n[nH]c2ccc(-c3cc(OC[C@@H](N)Cc4ccccc4)cnc3-c3cccc(O)c3)cc12
